# Test results from publication PMC6626684 (Biochemical and biophysical research communications, 2019).
# Experiments:
# TRPV1 T671S [1] = molecular target: T1, TRPV1 T671S (Mus musculus, UniProt Q704Y3, T671S); assay: Single-channel inside-out patch-clamp recording, T671S mutant; type: cell-based; conditions: most piperine concentrations tested
# Method in brief: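 HEK293 cells transiently transfected (Lipofectamine 2000) with eYFP-fused mouse TRPV1 mutant, used 1–2 days later. Inside-out patches held at 0 mV for 50 ms, stepped to +80 mV for 1 s. Symmetrical 130 mM NaCl, 0.2 mM EDTA, 3 mM HEPES pH 7.2, no Ca2+, 25°C. Filtered at 2.25 kHz, sampled at 10 kHz. Po from Gaussian fits to all-point histograms; patches with >2 channels discarded. Repeated-measures two-way ANOVA.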
# WT TRPV1 [2] = molecular target: T2, WT TRPV1 (Mus musculus, UniProt Q704Y3); assay: Single-channel inside-out patch-clamp recording, WT channel; type: cell-based; conditions: for Hill slope factor: electrophysiology
# T2 sequence (Q704Y3 whole entry): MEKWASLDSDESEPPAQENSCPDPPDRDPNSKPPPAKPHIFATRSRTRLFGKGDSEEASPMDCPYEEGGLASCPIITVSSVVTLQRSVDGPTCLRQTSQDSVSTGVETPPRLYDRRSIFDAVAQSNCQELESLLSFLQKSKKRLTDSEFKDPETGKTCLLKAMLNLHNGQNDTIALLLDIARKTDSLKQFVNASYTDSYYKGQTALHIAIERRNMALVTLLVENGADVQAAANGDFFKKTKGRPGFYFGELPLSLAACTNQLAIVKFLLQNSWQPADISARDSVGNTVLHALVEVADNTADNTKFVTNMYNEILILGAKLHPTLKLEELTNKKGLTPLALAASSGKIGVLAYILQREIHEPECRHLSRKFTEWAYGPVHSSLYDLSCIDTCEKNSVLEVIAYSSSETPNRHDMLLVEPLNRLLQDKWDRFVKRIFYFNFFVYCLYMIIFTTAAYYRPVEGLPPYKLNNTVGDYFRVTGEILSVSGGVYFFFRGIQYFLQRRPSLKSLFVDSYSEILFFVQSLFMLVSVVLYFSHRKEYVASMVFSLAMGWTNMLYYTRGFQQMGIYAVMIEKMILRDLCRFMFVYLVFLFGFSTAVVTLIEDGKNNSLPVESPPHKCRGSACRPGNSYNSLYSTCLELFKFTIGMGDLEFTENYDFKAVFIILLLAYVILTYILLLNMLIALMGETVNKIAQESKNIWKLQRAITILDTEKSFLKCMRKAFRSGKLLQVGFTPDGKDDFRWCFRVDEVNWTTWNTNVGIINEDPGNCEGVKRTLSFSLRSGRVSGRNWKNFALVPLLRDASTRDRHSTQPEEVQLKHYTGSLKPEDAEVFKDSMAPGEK
# mTRPV1 T551V = mTRPV1 T551V (Mus musculus, UniProt Q704Y3, T551V); assay: Live-cell calcium fluorescence imaging; type: cell-based; conditions: for Hill slope factor: calcium imaging, T551V
# Chain of mTRPV1 T551V (Q704Y3 whole entry T551V): as the sequence (Q704Y3 whole entry) above, with T551V counted along it
# [3] = psychophysical tests; cited from earlier work
# [4] = test system: non-transfected HEK293 cells; assay: Calcium imaging control in non-transfected cells; type: cell-based
# TRPV1 E571A = TRPV1 E571A (Mus musculus, UniProt Q704Y3, E571A); assay: Single-channel inside-out patch-clamp recording, E571A mutant; type: cell-based; conditions: for Hill slope factor: electrophysiology, E571A
# Chain of TRPV1 E571A (Q704Y3 whole entry E571A): as the sequence (Q704Y3 whole entry) above, with E571A counted along it
# WT mTRPV1 = WT mTRPV1 (Mus musculus, UniProt Q704Y3); assay: Live-cell calcium fluorescence imaging; type: cell-based
# Chain of WT mTRPV1 (Q704Y3 whole entry): as the sequence (Q704Y3 whole entry) above
# TRPV1 T671V = TRPV1 T671V (Mus musculus, UniProt Q704Y3, T671V); assay: Single-channel inside-out patch-clamp recording, T671V mutant; type: cell-based
# Chain of TRPV1 T671V (Q704Y3 whole entry T671V): as the sequence (Q704Y3 whole entry) above, with T671V counted along it
# mTRPV1 E571A = mTRPV1 E571A (Mus musculus, UniProt Q704Y3, E571A); assay: Live-cell calcium fluorescence imaging; type: cell-based
# Chain of mTRPV1 E571A (Q704Y3 whole entry E571A): as the sequence (Q704Y3 whole entry) above, with E571A counted along it
# TRPV1 T551V = TRPV1 T551V (Mus musculus, UniProt Q704Y3, T551V); assay: Single-channel inside-out patch-clamp recording, T551V mutant; type: cell-based; conditions: for open probability / Hill slope factor: T551V; for Hill slope factor: electrophysiology
# Chain of TRPV1 T551V (Q704Y3 whole entry T551V): as the sequence (Q704Y3 whole entry) above, with T551V counted along it
# WT TRPV1 [5] = molecular target: T2, WT TRPV1; conditions: mTRPV1; cited from earlier work
# TRPV1 T671S [6] = molecular target: T1, TRPV1 T671S; conditions: capsaicin stimulation; cited from earlier work
# T1 sequence (Q704Y3 whole entry T671S, the tested form may be a part): as the sequence (Q704Y3 whole entry) above, with T671S counted along it
SMILES,Hill slope factor (WT TRPV1 [2]; WT),EC50 (mTRPV1 T551V) [µM],Hill slope factor (mTRPV1 T551V),relative pungency-taste threshold [3] [µM],EC50 (TRPV1 E571A) [µM],Hill slope factor (TRPV1 E571A),EC50 (WT mTRPV1) [µM],"Hill slope factor (WT mTRPV1; calcium imaging, WT)",EC50 (mTRPV1 E571A) [µM],"Hill slope factor (mTRPV1 E571A; calcium imaging, E571A)",EC50 (TRPV1 T551V) [µM],Hill slope factor (TRPV1 T551V),further results
"O=C(/C=C/C=C/c1ccc2c(c1)OCO2)N1CCCCC1 [piperine, Piperine]",2.2,5.1 ± 0.7,1.3,10.5,277 ± 36.5,0.7,3.3 ± 0.7,2.2,3.5 ± 0.5,2.2,93.5 ± 15.1,0.9,"open probability compared with wildtype channels (TRPV1 T671S [1]): significantly lower; EC50 (WT TRPV1 [2]): 252 ± 38.1 µM; open probability (Po) (WT TRPV1 [2]; 30 μM piperine, WT): 10%; maximal Po predicted by extrapolation (WT TRPV1 [2]; WT, extrapolation of Hill fit): about 36%; fluorescence signal at 30 μM (mTRPV1 T551V; 30 μM piperine, T551V expressing cells): decreased substantially; perceived pungency level, times lower than capsaicin [3]: 10-to-100 times; non-specific effects in untransfected cells [4]: no detectable non-specific effects; Emax (TRPV1 E571A; read-out: maximum activation open probability (estimated)): 22%; fluorescence intensity of the cells at 30 μM (WT mTRPV1; 30 μM piperine, WT, consistent with channel desensitization): decreased; efficacy (WT mTRPV1; calcium imaging, WT, normalized to 10 μM capsaicin response): 82.7 ± 5.7%; channel activity (TRPV1 T671V; 30 μM piperine): no channel activity; fluorescence signal at 30 μM (mTRPV1 E571A; 30 μM piperine, E571A expressing cells): decreased substantially; efficacy (mTRPV1 E571A; calcium imaging, E571A, normalized to 10 μM capsaicin response): 77.1 ± 7.3%; open probability (TRPV1 T551V; 10 μM piperine): 12.3 ± 2.2%; open probability (TRPV1 T551V; 30 μM piperine): 25.8 ± 5.1%"
"Oc1cc2c(cc1O)CN(C(=S)NCCc1ccc(Cl)cc1)CCC2 [CZP, capsazepine]",,,,,,,,,,,,,"inhibition of fluorescence intensity increase induced by 10 μM piperine (WT mTRPV1; 10 μM CZP with 10 μM piperine, calcium imaging): almost completely inhibited"
COc1cc(CNC(=O)CCCC/C=C/C(C)C)ccc1O [capsaicin],1.9,1 ± 0.02,3.3,0.6,1.3 ± 0.03,3.0,0.1 ± 0.002,1.9,1 ± 0.04,3.0,1.4 ± 0.03,3.3,maximum open probability (WT TRPV1 [5]): above 90%; channel activity of T671S when stimulated (TRPV1 T671S [6]): wildtype-like activities; currents from the same patches (TRPV1 T671V; capsaicin (10 μM)): robust currents
